Screening results: PubChem, several laboratories
PostGolgi yeast: growth inhibition of a yeast mutant, post-Golgi transport screen | post-Golgi transport phenotypic cell assay | hit rate 0.9% among 98,000 | inhibition, % at 10 µM;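 note: yeast cells grown in 1536-well plates; yeast grown about 18 h at 30C before absorbance read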
PostGolgi ctrl: yeast control strain growth, post-Golgi counter-screen; AID 738; inhibition, % at 10 µM; hit rate 5% among 98,000; efflux-deficient yeast background strain, growth absorbance A615, 16 h
E coli WT exp: E. coli BW25113 growth inhibition, expanded screen | OD600 absorbance | hit rate 0.15% among 98,000 | growth inhibition, % at 100 µM;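 active = growth inhibition above about 50% at one test dose, limit read from the data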;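 note: growth measured after 20 h incubation at 37 °C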
Cav3 T inh: blocks human Cav3.2 T-type calcium channel; AID 449739; B-score at 10 µM; hit rate 4% among 100,000; Cav3.2-expressing cells, Fluo-4 calcium fluorescence FDSS; active compounds read low;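 active = single-dose well whose peak fluorescence ratio is a statistical outlier from its plate by either plate-standardised score or position-corrected B-score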
tolC growth inh: growth inhibitors of E. coli BW25113 tolC mutant | hit rate 2.2% among 65,000 | OD615 | AID 573 | growth inhibition, % at 10 µM (by protocol);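 active = growth inhibition at or above a cutoff equal to the mean over every tested compound plus 3 SD, cut at about 60% in these data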;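 note: growth measured after 20 h incubation at 37 °C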
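Test system: E. coli BW25113 ΔtolC::kan bacteria; incubation: 37 °C, 20 h exposure; medium: LB broth supplemented with 50 µg/mL kanamycin; read-out basis: percent growth inhibition; signal: A615 absorbance measurement; compound: 10 µM final, single dose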
PTK2B oligo ant: Pyk2 (human) oligomerization antagonism; z-score (the deposit names both 25 µM and 10 µM); Q293 cells, Pyk2 FERM NanoBiT luminescence; active compounds read low; Q14289; hit rate 0.83% among 99,000;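 active = Z-score of -3 or lower, scaled per plate to the spread of control and sample wells; inactive = z-score above -3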;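 note: negative z-score means lost luminescence so less FERM oligomerization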
Numbers stand for hits; – = inactive; · = no result shown. An excerpt weighted towards active compounds, which were near 8.7% of everything screened. Cut-off read from the data, not from the text of the source, unless noted: active = inhibition above about 30%; inactive = the rest.

SMILES | PostGolgi yeast | PostGolgi ctrl | E coli WT exp | Cav3 T inh | tolC growth inh | PTK2B oligo ant
Cc1c(C(=O)Nc2cnccn2)oc2ccccc12 | – | – | – | – | – | –
COc1ccc(N(C(=O)c2ccc(Br)o2)C2C=CS(=O)(=O)C2)cc1 (configuration not stated) | – | – | – | – | – | –
CN(CC(=O)Nc1cccc2ccccc12)c1ccc(S(=O)(=O)N2CCOCC2)cn1 | – | – | – | – | · | –
Nc1cc(N2CCCCC2)c(Cl)cc1[N+](=O)[O-] | – | – | – | · | · | –
CN(NS(=O)(=O)c1ccccc1)c1nc2ccccc2nc1C(F)(F)F | – | – | – | -4.2 | · | –
COc1ccc(Cl)cc1NC(=O)Cn1c(=O)n2nc(C)nc2c2ccccc21 | – | – | – | – | – | ·
COc1ccc(NS(=O)(=O)c2cc(C)ccc2NC(=O)c2cc(C)oc2C)cc1 | – | – | – | -6.9 | 87 | –
c1ccc(Nc2cc(-c3ccccc3)nc3ncnn23)cc1 | 93 | – | – | – | – | –
CCOc1ccccc1CN(CCc1ccc2c(c1)OCO2)Cc1ccccn1 | – | – | – | -4.33 | – | –
COc1cc(C(=O)Nc2nc(-c3cccs3)cs2)cc(OC)c1OC | – | 48 | – | – | 69 | -4.3
CCOc1ccccc1N/C=C/C(=O)C(C)(C)C | – | 32.9 | – | – | – | –
Cc1c(C(=O)Nc2ccc(Cl)cn2)oc2ccccc12 | – | 31 | – | – | – | –
Clc1ccc(CNCCC2=CCCCC2)cc1 | – | – | – | – | · | –
Cc1ccc(CNC(=O)c2ccc(Br)o2)cc1 | – | – | – | – | – | –
Cc1ccccc1N1CCN(Cc2cccc(C(=O)O)c2)CC1 | – | – | – | – | – | –
Cc1ccc(S(=O)(=O)n2ccc(-c3cccc(OCc4c(F)cccc4Cl)c3)n2)cc1 | – | – | – | – | · | –
C=C(C)Cn1c(COc2ccccc2)nnc1SCC(=O)O | – | – | – | – | – | –
O=S(=O)(NCc1csc(-c2cccnc2)n1)c1ccc2c(c1)OCCO2 | – | – | – | – | – | –
COc1ccc(S(=O)(=O)N2CCN(c3nc4ccccc4nc3-n3nc(C)cc3C)CC2)cc1 | – | – | – | – | – | ·
O=C(c1cnccn1)N1CCN(C/C=C/c2ccccc2)CC1 | – | – | – | – | – | –
COc1cccc(NC(=O)CCN2CCC(C(N)=O)CC2)c1 | – | – | – | – | – | –
O=[N+]([O-])c1ccc(N2CCN(CCO)CC2)cc1Sc1nc2ccccc2[nH]1 | – | – | – | · | · | ·
CCOC(=O)c1ccc(N2C(=O)c3n[nH]c(C)c3C2c2cccnc2)cc1 (configuration not stated) | – | – | – | – | – | -3.8
O=C1c2oc3ccccc3c(=O)c2C(c2ccc(Cl)cc2)N1c1ncccn1 (configuration not stated) | · | · | · | · | – | ·
COc1ccccc1NC(=O)c1ccc(-c2ccc(Br)cc2)o1 | – | – | – | – | · | –
SMILES | PostGolgi yeast | PostGolgi ctrl | E coli WT exp | Cav3 T inh | tolC growth inh | PTK2B oligo ant
CCOC(=O)c1c(N)sc(C(O)(C(F)(F)F)C(F)(F)F)c1-c1ccccc1 | – | 32 | – | – | · | –
CCCN1C(=O)/C(=C/c2ccco2)SC1=Nc1ccc(OC)cc1 | – | – | – | – | · | –
O=c1[nH]nc(Cc2ccc(Cl)cc2)c2ccccc12 | · | · | · | – | · | –
Cc1nc(SCC(=O)Nc2ccc3c(c2)OCO3)c(C#N)c2c1CCCC2 | – | – | – | – | – | -3.23
CCN(CC)c1ccc(-c2nc3cnccc3n2C)cc1 | 38 | – | – | – | – | –
CC(C)c1nc(N2CCN(C(=O)c3ccccc3)CC2)c(C#N)c2c1COC(C)(C)C2 | – | – | – | -6.2 | – | –
CCC(C)NC(=O)C1=C(C)C(=O)OC12CCC(C)CC2 (configuration not stated) | – | – | – | – | – | ·
CCOC(=O)c1cc2c(ccn2C)n1CC(=O)N1CCN(c2ccccc2OC)CC1 | 32.4 | – | – | – | – | ·
O=C(O)c1cc(Cl)ccc1NC(=O)C1CCCO1 (configuration not stated) | – | – | – | – | – | –
Cc1cc(C)cc(NC(=O)CSc2nnc(Cc3cccn3C)n2-c2ccc(F)cc2)c1 | – | – | – | -12.9 | – | ·
O=C(CN1CCN(c2ncc(C(F)(F)F)cc2Cl)CC1)NC(=O)NCc1ccccc1 | – | – | – | – | – | –
CC(C)=CC(=O)Nc1ccc(Br)cc1 | – | – | – | – | – | –
CCC1CC2CC(NC(C)=O)C1C2 (configuration not stated) | – | 33 | – | – | · | –
CCOc1ccc(NC(=O)CSC(N)=O)cc1 | – | – | – | -4.67 | – | –
S=c1[nH]nc(COc2ccccc2)n1/N=C/C(Cl)=C/c1ccccc1 | – | – | – | – | · | –
N#Cc1c2n(c3c(=O)n(Cc4ccc(Cl)cc4)cnc13)CCCC2 | – | – | – | – | – | -3.51
CC(C)CCNC(=S)Nc1ccc(F)cc1 | · | · | · | – | · | –
CCCc1cc(NCCCCO)n2c(nc3ccccc32)c1C#N | 35 | – | – | – | – | –
Oc1ccccc1-c1nc2cnccn2c1Nc1ccc2c(c1)OCCO2 | – | – | – | – | · | –
CC1CCCN(Cc2cnc(Cl)s2)C1 (configuration not stated) | – | 41.1 | – | · | · | –
CCc1nc(SCC(=O)N2CCC(Cc3ccccc3)CC2)c2c(=O)n(C)c(=O)n(C)c2n1 | – | 40 | – | – | · | ·
COc1ccc(-n2c(N)c(C(=O)NCC3CCCO3)c3nc4ccccc4nc32)c(OC)c1 (configuration not stated) | – | – | – | -8 | – | –
CCOC(=O)c1c(C)[nH]c(C(=O)OCC(=O)Nc2cc(C)c(Cl)cc2OC)c1C | – | – | – | – | · | –
CCOc1cccc(NC(=O)CSc2nc(C)c3c(c2C#N)CCCC3)c1 | – | – | – | – | · | –
CCOC(=O)N1CCN(c2nc(-c3ccc(Cl)cc3)cs2)CC1 | – | – | – | – | – | –
Cc1cc(C)cc(N(CC(=O)N2CCn3c2nc2ccccc23)S(=O)(=O)c2c(C)noc2C)c1 | – | – | – | -5.6 | – | ·
Cc1cc(C)n(C(=O)COc2ccc(Cl)cc2Cl)n1 | · | · | · | – | · | –
